Assay results taken from ChEMBL document CHEMBL5303300, “EUbOPEN Chemogenomics Library - Multiplex” (2023).
Several values for one entry are separate records, joined by “and”; a condition that tells them apart may be missing. Equal values may be shown once.

Test system: Fibroblast
Assay: Multiplex assay against human fibroblast
Format: toxicity, cell-based
Details: number of replicates 2
Procedure, shortened: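 Imaging took place on a CQ1 microscope at 37°C and 5% CO2 once compound had been added to live cells stained at seeding with Hoechst33342, BioTracker Green Microtubule Cytoskeleton Dye, MitoTracker Red and Annexin V Alexa Fluor 680. CellPathfinder machine-learning gating classed cells as Hoechst high-intensity objects or normal cells, classed normal cells as having healthy, pyknosed or fragmented nuclei, and classed pyknosed cells as mitotic or apoptotic. Tubulin, mitochondrial-mass and membrane-permeability phenotypes are per cents of the healthy-nucleus cells.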

[1] = 12 h, 1 µM, compound concentration 1 uM
[2] = 12 h, 10 µM, compound concentration 10 uM
[3] = 24 h, 1 µM, compound concentration 1 uM
[4] = 24 h, 10 µM, compound concentration 10 uM
[5] = 48 h, 1 µM, compound concentration 1 uM
[6] = 48 h, 10 µM, compound concentration 10 uM

## CS(=O)(=O)c1ccc(C(=O)Nc2cccc(COc3cc(F)c(Br)cc3CN3CC[C@H](O)C3)c2)c(Cl)c1.O=CO
[1]
  Population Apoptotic (%): 46% and 35%
  Population Healthy Nuclei (%): 48% and 72%
  Population Mitotic Cells (%): 53% and 64%
  Population Pyknosed Nuclei (%): 41% and 16%
  Total Cell Count: 114 and 171
[2]
  Population Apoptotic (%): 51% and 40%
  Population Healthy Nuclei (%): 48% and 51%
  Population Mitotic Cells (%): 48% and 59%
  Population Pyknosed Nuclei (%): 33% and 23%
  Total Cell Count: 211 and 262
[3]
  Population Apoptotic (%): 55% and 57%
  Population Healthy Nuclei (%): 50%
  Population Mitotic Cells (%): 42%
  Population Pyknosed Nuclei (%): 39% and 18%
  Total Cell Count: 120 and 190
[4]
  Population Apoptotic (%): 77% and 74%
  Population Healthy Nuclei (%): 53% and 58%
  Population Mitotic Cells (%): 22%
  Population Pyknosed Nuclei (%): 26% and 19%
  Total Cell Count: 217 and 251
[5]
  Population Apoptotic (%): 75% and 82%
  Population Healthy Nuclei (%): 62%
  Population Mitotic Cells (%): 24%
  Population Pyknosed Nuclei (%): 23% and 11%
  Total Cell Count: 123 and 198
[6]
  Population Apoptotic (%): 92% and 82%
  Population Healthy Nuclei (%): 62% and 60%
  Population Mitotic Cells (%): 7%
  Population Pyknosed Nuclei (%): 15% and 14%
  Total Cell Count: 245 and 274

## c1ccc2c(-c3coc4cc(-c5ccc(N6CCNCC6)cc5)cnc34)ccnc2c1
[1]
  Population Apoptotic (%): 33% and 46%
  Population Fragmented Nuclei (%): 18%
  Population Healthy Nuclei (%): 69% and 66%
  Population Hoechst High Intensity Objects (%): 0%
  Population Mitochondria Different-Phenotype (%): 0% and 2%
  Population Mitotic Cells (%): 66% and 53%
  Population Normal (%): 100%
  Population Pyknosed Nuclei (%): 16% and 14%
  Population Tubulin-Different-Phenotype (%): 10% and 15%
  Total Cell Count: 182 and 274
[2]
  Population Apoptotic (%): 68% and 73%
  Population Fragmented Nuclei (%): 15% and 7%
  Population Hoechst High Intensity Objects (%): 0%
  Population Mitochondria Different-Phenotype (%): 8% and 0%
  Population Mitotic Cells (%): 31% and 26%
  Population Normal (%): 100% and 98%
  Population Pyknosed Nuclei (%): 52% and 91%
  Population Tubulin-Different-Phenotype (%): 35% and 100%
  Total Cell Count: 223 and 162
[3]
  Population Apoptotic (%): 44% and 60%
  Population Healthy Nuclei (%): 73% and 71%
  Population Hoechst High Intensity Objects (%): 0%
  Population Mitochondria Different-Phenotype (%): 0% and 2%
  Population Mitotic Cells (%): 56% and 40%
  Population Normal (%): 100%
  Population Pyknosed Nuclei (%): 12% and 11%
  Population Tubulin-Different-Phenotype (%): 15% and 9%
  Total Cell Count: 195 and 271
[4]
  Population Apoptotic (%): 77% and 80%
  Population Fragmented Nuclei (%): 9%
  Population Hoechst High Intensity Objects (%): 0%
  Population Mitotic Cells (%): 22% and 19%
  Population Normal (%): 98% and 100%
  Population Pyknosed Nuclei (%): 83% and 66%
  Population Tubulin-Different-Phenotype (%): 80% and 50%
  Total Cell Count: 163 and 202
[5]
  Population Apoptotic (%): 53% and 48%
  Population Fragmented Nuclei (%): 16% and 27%
  Population Healthy Nuclei (%): 76% and 63%
  Population Mitochondria Different-Phenotype (%): 0%
  Population Mitotic Cells (%): 46% and 51%
  Population Normal (%): 100% and 99%
  Population Pyknosed Nuclei (%): 6% and 8%
  Population Tubulin-Different-Phenotype (%): 10% and 11%
  Total Cell Count: 208 and 323
[6]
  Population Apoptotic (%): 84% and 91%
  Population Fragmented Nuclei (%): 21%
  Population Healthy Nuclei (%): 28% and 18%
  Population Hoechst High Intensity Objects (%): 0%
  Population Mitochondria Different-Phenotype (%): 2% and 7%
  Population Mitotic Cells (%): 8%
  Population Normal (%): 99%
  Population Pyknosed Nuclei (%): 50% and 63%
  Population Tubulin-Different-Phenotype (%): 44% and 38%
  Total Cell Count: 171 and 210

## CS(=O)(=O)c1ccc(C(=O)Nc2cc(F)c(F)c(COc3cc(F)c(Br)cc3CN3CC[C@H](O)C3)c2)c(Cl)c1.O=CO
[1]
  Population Apoptotic (%): 25% and 38%
  Population Healthy Nuclei (%): 55%
  Population Hoechst High Intensity Objects (%): 0%
  Population Mitotic Cells (%): 75% and 61%
  Population Normal (%): 100%
  Total Cell Count: 220 and 267
[2]
  Population Apoptotic (%): 80% and 55%
  Population Healthy Nuclei (%): 29%
  Population Hoechst High Intensity Objects (%): 0%
  Population Mitotic Cells (%): 20% and 44%
  Population Normal (%): 100% and 99%
  Total Cell Count: 162 and 357
[3]
  Population Apoptotic (%): 54% and 55%
  Population Healthy Nuclei (%): 64% and 54%
  Population Hoechst High Intensity Objects (%): 0%
  Population Mitotic Cells (%): 45% and 44%
  Population Normal (%): 99%
  Total Cell Count: 246 and 309
[4]
  Population Apoptotic (%): 94% and 79%
  Population Healthy Nuclei (%): 35% and 27%
  Population Hoechst High Intensity Objects (%): 0%
  Population Mitotic Cells (%): 5%
  Population Normal (%): 100% and 99%
  Total Cell Count: 154 and 339
[5]
  Population Apoptotic (%): 73% and 71%
  Population Healthy Nuclei (%): 61% and 60%
  Population Hoechst High Intensity Objects (%): 0%
  Population Mitotic Cells (%): 26%
  Population Normal (%): 99%
  Total Cell Count: 294 and 351
[6]
  Population Apoptotic (%): 93% and 91%
  Population Healthy Nuclei (%): 25% and 19%
  Population Hoechst High Intensity Objects (%): 0%
  Population Mitotic Cells (%): 6% and 8%
  Population Normal (%): 99%
  Total Cell Count: 147 and 311
